From ChEMBL document CHEMBL1154599 (J Med Chem, 2009)
Activity calls are given as the source filed them. No cut-off for these calls is given here.

How the values were obtained:
[1] = biological target: T1, Amine oxidase [flavin-containing] B (Rattus norvegicus, UniProt P19643); assay: Inhibition of MAO-B from Wistar rat brain by radioenzymatic assay
T1 sequence (P19643 whole entry): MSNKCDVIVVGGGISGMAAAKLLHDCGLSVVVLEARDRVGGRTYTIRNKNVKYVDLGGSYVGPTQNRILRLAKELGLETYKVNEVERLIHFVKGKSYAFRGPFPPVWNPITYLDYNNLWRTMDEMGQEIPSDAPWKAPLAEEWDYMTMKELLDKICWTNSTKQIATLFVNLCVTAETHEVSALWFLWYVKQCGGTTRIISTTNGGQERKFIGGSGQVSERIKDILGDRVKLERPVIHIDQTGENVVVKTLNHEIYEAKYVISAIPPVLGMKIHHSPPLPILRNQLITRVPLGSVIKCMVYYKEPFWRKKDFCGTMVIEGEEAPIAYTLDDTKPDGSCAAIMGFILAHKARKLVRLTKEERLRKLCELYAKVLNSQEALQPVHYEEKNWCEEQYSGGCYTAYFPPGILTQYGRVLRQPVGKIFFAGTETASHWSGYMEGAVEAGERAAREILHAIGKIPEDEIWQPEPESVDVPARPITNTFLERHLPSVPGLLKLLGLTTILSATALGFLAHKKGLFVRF
How it was run: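 Crude mitochondrial fraction from male Wistar rat brain (150-175 g), 500 μg protein in 0.1 M phosphate pH 7.40. Preincubated 30 min at 37 °C with compound. Substrate then added: [14C]5-HT 5 μM for 30 min (MAO-A) or [14C]PEA 0.5 μM for 10 min (MAO-B), 37 °C. Stopped with acid, deaminated metabolites extracted into ether or toluene, counted by scintillation.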

Mus musculus [2] = assay: Ex vivo inhibition of MAO-B in C57Bl mouse brain at 3 mg/kg, po or 3 mg/kg, ip after 1 hr by radioenzymatic assay; format: functional, organism-based
How it was run: (§1)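 C57Bl mice (n = 6 per group) dosed orally or intraperitoneally at 3 mg/kg and killed 1 h later. Brains homogenized in 0.1 M phosphate pH 7.40. MAO-A ([14C]5-HT) and MAO-B ([14C]PEA) activities measured by radioenzymatic assay. Mean ± SEM, ANOVA with Dunnett's test.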

[3] = Dissociation constant, pKa by potentiometric titration; format: physicochemical
How it was run: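 5 × 10^-4 M sample in 0.15 M KCl acidified to pH 1.8 with 0.5 M HCl, then titrated to pH 12.2 with carbonate-free 0.5 M KOH. Run at 25 ± 0.5 °C under slow argon flow, with a blank titration for standardization. pKa taken from the Bjerrum difference curve.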

Mus musculus [4] = assay: Ex vivo inhibition of MAO-B in C57Bl mouse brain at 0.5 mg/kg, po after 1 hr by radioenzymatic assay; format: functional; parameters: scale not given: the % may be the effect or the level left
How it was run: (§2)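 C57Bl mice (n = 6 per group) given 0.5 mg/kg orally and killed at 0.5, 1, 2, 4, 8 or 16 h. Brain homogenates in 0.1 M phosphate pH 7.40 assayed radioenzymatically for MAO-B with [14C]PEA. Mean ± SEM, ANOVA with Dunnett's test.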

Mus musculus [5] = assay: Ex vivo inhibition of MAO-B in C57Bl mouse brain at 0.5 mg/kg, po after 30 mins by radioenzymatic assay; format: functional; parameters: scale not given: the % may be the effect or the level left; how it was run: as §2
SH-SY5Y = assay: Cytotoxicity against human SH-SY5Y cells after 24 hrs by MTS assay; format: functional, cell-based
How it was run: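 Human neuroblastoma SH-SY5Y cells kept in DMEM with 10% heat-inactivated FBS. Seeded at 6.25 × 10^4/cm2 and grown 72 h to subconfluence. Switched to serum-free neurobasal medium 30 min before compound, then 24 h at 37 °C with 1, 3, 10, 30 or 100 μM compound. Viability read by colorimetric MTS assay.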

[6] = Permeability across PAMPA membrane assessed as permeability coefficient at 2.5 mM by HDM-PAMPA assay; format: ADME; conditions: 2500 µM
How it was run: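 Hexadecane artificial membrane (0.75 μL per well, applied as 5% v/v in hexane, hexane evaporated) on polycarbonate filters; donor and acceptor in 0.1 M phosphate buffer pH 6.8 with 5% DMSO (iso-pH); 5 h at room temperature, shaking at 75 rpm; quadruplicate. Donor and acceptor concentrations read by UV at λmax. Retention, CA(t)/CD(0) and Pe calculated by the stated equations, τLAG neglected; membrane integrity checked by electrical resistance.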

[7] = biological target: Amine oxidase [flavin-containing] B (Homo sapiens) (UniProt P27338); assay: Inhibition of MAO-B in human platelet rich plasma by radioenzymatic assay
Cytochrome P450 3A4 = Cytochrome P450 3A4 (Homo sapiens, UniProt P08684); assay: Inhibition of human recombinant CYP3A4; format: ADME
How it was run: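 Human recombinant CYP supersomes incubated at 37 °C with compound in NADPH-regenerating buffer, with fluorogenic substrates: 3-cyano-7-ethoxycoumarin for CYP2C19, […] for CYP3A4. Fluorescence read on a plate reader. Known isoform inhibitors run as positive controls in every assay.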

Cytochrome P450 2C9 = Cytochrome P450 2C9 (Homo sapiens, UniProt P11712); assay: Inhibition of human recombinant CYP2C9; format: ADME
How it was run: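 Recombinant human CYP supersomes were incubated at 37 C in incubation/NADPH regenerating buffer with isoform-specific substrates that turn fluorescent on metabolism. The substrate was 3-cyano-7-ethoxycoumarin for CYP1A2 and 7-methoxy-4-trifluoromethylcoumarin for CYP2C9. Fluorescence was read at the appropriate excitation/emission wavelengths, with a literature inhibitor as positive control in each assay.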

Rattus norvegicus = species: Rattus norvegicus; assay: Selectivity index, ratio of IC50 for rat MAO-A to IC50 for rat MAO-B
How it was run: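 Ratio of IC50 values from rat brain mitochondrial radioenzymatic assays: MAO-A with [14C]5-HT 5 μM, 30 min, and MAO-B with [14C]PEA 0.5 μM, 10 min. Both after 30 min preincubation with compound at 37 °C.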

Mus musculus [8] = assay: Ex vivo inhibition of MAO-A in C57Bl mouse brain at 3 mg/kg, po or 3 mg/kg, ip after 1 hr by radioenzymatic assay; format: functional, organism-based; how it was run: as §1
Mus musculus [9] = assay: Ex vivo inhibition of MAO-B in C57Bl mouse brain at 0.5 mg/kg, po after 8 hrs by radioenzymatic assay; format: functional; parameters: scale not given: the % may be the effect or the level left; how it was run: as §2

Sequence of Cytochrome P450 3A4 (P08684 whole entry, canonical isoform): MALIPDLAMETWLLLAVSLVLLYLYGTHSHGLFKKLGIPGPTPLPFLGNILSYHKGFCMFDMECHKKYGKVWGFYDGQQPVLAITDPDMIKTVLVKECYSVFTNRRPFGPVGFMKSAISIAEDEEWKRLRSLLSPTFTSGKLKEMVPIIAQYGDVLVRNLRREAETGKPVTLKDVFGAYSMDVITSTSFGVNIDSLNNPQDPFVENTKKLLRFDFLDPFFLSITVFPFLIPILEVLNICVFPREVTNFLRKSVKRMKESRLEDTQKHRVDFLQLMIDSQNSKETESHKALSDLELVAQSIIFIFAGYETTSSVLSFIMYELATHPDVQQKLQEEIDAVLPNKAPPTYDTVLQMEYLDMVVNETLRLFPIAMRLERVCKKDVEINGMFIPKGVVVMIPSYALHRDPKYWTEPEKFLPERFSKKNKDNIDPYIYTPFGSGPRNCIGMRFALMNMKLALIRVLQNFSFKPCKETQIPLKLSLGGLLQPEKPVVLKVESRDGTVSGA
Sequence of Cytochrome P450 2C9 (P11712 whole entry, canonical isoform): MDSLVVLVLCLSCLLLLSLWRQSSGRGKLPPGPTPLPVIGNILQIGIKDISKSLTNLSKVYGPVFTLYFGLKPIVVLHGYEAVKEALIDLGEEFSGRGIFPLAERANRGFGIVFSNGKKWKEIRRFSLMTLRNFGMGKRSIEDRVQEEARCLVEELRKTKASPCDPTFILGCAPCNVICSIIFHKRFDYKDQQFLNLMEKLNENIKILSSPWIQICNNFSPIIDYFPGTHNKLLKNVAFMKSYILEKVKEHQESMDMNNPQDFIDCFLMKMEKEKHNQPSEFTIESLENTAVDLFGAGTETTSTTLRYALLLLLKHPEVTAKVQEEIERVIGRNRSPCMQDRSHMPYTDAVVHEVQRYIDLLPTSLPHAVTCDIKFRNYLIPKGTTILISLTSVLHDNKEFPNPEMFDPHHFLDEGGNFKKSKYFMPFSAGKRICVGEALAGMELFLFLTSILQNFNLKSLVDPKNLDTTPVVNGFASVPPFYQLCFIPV
Sequence of Amine oxidase [flavin-containing] B (Homo sapiens) (P27338 whole entry, looked up): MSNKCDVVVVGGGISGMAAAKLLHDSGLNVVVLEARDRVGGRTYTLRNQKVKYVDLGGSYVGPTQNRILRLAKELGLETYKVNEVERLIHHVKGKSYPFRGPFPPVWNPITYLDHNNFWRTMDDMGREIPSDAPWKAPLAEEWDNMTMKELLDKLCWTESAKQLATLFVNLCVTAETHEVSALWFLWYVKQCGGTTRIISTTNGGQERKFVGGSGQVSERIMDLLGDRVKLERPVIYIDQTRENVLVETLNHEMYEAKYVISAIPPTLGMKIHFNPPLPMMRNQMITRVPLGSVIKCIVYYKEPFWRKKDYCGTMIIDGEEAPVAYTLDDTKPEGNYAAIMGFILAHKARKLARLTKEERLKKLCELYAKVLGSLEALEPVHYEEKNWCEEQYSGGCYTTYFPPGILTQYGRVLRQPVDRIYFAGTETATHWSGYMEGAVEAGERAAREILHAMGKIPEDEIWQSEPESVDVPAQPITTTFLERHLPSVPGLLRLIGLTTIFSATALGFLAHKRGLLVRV

CNCc1cc(=O)oc2cc(OCc3cccc(Cl)c3)ccc12.CS(=O)(=O)O
IC50 [1]: 13 nM
Activity (Mus musculus [2]): Active
pKa [3]: 7.18
Activity (Mus musculus [4]): 86%
Activity (Mus musculus [5]): 84%
IC50 (SH-SY5Y): 29700 nM
log Pe [6]: -3.48 cm/s
IC50 [7]: 3 nM
IC50 (Cytochrome P450 3A4): > 5000 nM
IC50 (Cytochrome P450 2C9): > 5000 nM
Ratio IC50 (Rattus norvegicus): 457
Activity (Mus musculus [8]): inactive
Activity (Mus musculus [9]): 60%
